Publication PMC7442708 (SLAS discovery : advancing life sciences R & D, 2020)

Tests used:
[1] = test system: Notch-dependent transcription; test: dual luciferase reporter assay; type: cell-based; conditions: TK-Renilla luciferase control reporter (Table S1)
[2] = test system: Notch target genes HEY1 and HES1; test: RT-qPCR of endogenous gene expression in NICD-transfected HEK293T cells; type: cell-based; conditions: 2.5 μM, 24 hours; normalized to beta actin
How it was run: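 Total RNA extracted with TRIzol; cDNA reverse-transcribed from 1 μg RNA. Transcripts quantified by SYBR-based real-time PCR, normalized to beta-actin, and analyzed by the ΔΔCt method.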

[3] = target: RBPJ occupancy (RBPJ-DNA interactions in cells) (Homo sapiens, UniProt Q06330); test: anti-RBPJ ChIP-qPCR in NICD-transfected HEK293T cells; type: cell-based; conditions: 2.5 μM, 24 hours
Chain of RBPJ occupancy (RBPJ-DNA interactions in cells) (Homo sapiens, UniProt Q06330) (Q06330 whole entry): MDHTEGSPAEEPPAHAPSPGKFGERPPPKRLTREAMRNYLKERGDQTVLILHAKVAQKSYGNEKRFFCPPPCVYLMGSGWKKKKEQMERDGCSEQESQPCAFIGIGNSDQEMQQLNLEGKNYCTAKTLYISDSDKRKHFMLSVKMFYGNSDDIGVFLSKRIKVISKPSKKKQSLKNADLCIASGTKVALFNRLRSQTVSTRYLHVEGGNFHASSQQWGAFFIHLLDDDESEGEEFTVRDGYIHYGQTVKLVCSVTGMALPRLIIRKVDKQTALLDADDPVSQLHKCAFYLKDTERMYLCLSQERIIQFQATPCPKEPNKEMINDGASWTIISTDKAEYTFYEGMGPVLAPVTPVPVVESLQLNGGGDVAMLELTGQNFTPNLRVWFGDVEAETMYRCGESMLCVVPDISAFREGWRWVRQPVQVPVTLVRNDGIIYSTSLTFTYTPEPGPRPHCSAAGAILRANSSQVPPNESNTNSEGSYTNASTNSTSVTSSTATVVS
How it was run: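 HEK293T cells (DMEM, 10% FBS) co-transfected with Flag-NICD and 4xRBPJ-firefly luciferase. About 4 million cells were fixed and sonicated on ice (12 cycles, 30 s on/90 s off, 40% amplitude). ChIP used polyclonal anti-RBPJ (FC31, 1:100) with protein A-agarose. SYBR green qPCR; mean ± SEM, N = 3.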

[4] = target: RBPJ occupancy (RBPJ-DNA interactions in cells) (Mus musculus, UniProt P31266); test: anti-RBPJ ChIP-qPCR in F9 cells; type: cell-based, murine; conditions: 2.5 μM, 24 hours
Chain of RBPJ occupancy (RBPJ-DNA interactions in cells) (Mus musculus, UniProt P31266) (P31266 whole entry): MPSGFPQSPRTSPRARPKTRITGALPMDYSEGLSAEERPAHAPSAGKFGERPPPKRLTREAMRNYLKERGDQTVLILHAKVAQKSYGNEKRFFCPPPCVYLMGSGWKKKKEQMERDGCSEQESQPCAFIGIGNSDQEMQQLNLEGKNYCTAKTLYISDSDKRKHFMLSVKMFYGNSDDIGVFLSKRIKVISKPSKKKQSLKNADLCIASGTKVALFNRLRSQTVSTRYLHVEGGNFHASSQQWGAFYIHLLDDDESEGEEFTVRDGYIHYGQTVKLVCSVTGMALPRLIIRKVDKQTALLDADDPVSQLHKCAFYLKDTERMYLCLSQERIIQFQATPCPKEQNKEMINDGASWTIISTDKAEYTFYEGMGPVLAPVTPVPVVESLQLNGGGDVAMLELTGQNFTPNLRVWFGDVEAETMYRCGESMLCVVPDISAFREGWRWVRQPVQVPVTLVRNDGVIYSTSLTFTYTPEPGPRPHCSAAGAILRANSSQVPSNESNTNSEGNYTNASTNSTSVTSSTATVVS
How it was run: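 Murine F9 cells, grown in DMEM with 10% FBS, exposed to 2.5 µM test compound for 24 h. About 4 million cells fixed; chromatin sonicated on ice for 12 cycles (30 s on/90 s off, 40% amplitude). ChIP with polyclonal anti-RBPJ (1:100) and protein A-agarose in 500 μL. Enriched DNA quantified by SYBR green real-time PCR; Actin B serves as negative region. Mean ± SEM, N = 3.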

JURKAT cells = test: cell proliferation, cellular ATP; type: cell-based; conditions: 36 hours; compared to CCRF-CEM, DND-41 and CUTLL1
How it was run: (§1)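 T-ALL cell lines exposed to test compound for 36 h; MOLT-4 grown in RPMI 1640 with 15% FBS. Cellular ATP measured by CellTiter-Glo luminescence as an index of metabolically active cells. Proliferation expressed relative to DMSO control; mean ± SEM, N = 3.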

MOLT4 cells = test: cell proliferation, cellular ATP; type: cell-based; conditions: 36 hours
How it was run: as §1

DND-41 cells = test: cell proliferation, cellular ATP; type: cell-based; conditions: 36 hours
How it was run: (§2)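 Cells kept in RPMI 1640 with 15% FBS (CCRF-CEM, DND-41) and exposed to test compound for 36 h. Cellular ATP was measured by CellTiter-Glo luminescence as an index of metabolically active cells. Proliferation is expressed relative to DMSO control; mean ± SEM, N = 3.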

CUTLL1 cells = test: cell proliferation, cellular ATP; type: cell-based; conditions: 36 hours
CCRF-CEM cells = test: cell proliferation, cellular ATP; type: cell-based; conditions: 36 hours
How it was run: as §2

TALL-1 cells = test: cell proliferation, cellular ATP; type: cell-based; conditions: 96 hours; compared to JURKAT
How it was run: (§3)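 HPB-ALL and TALL-1 cells (DSMZ), grown in RPMI 1640 with 15% FBS. Exposed to varying amounts of test compound for 96 h, a longer exposure chosen because these lines divide more slowly. Metabolically active cells measured as cellular ATP by CellTiter-Glo luminescence. Proliferation expressed relative to DMSO control; mean ± SEM, N = 3.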

HPB-ALL cells = test: cell proliferation, cellular ATP; type: cell-based; conditions: 96 hours; compared to JURKAT
How it was run: as §3

[5] = test system: patient-derived xenograft models; conditions: cited from earlier work
HES1 and HEY1 = conditions: cited from earlier work
KOPT-K1 cells = conditions: compared to JURKAT; cited from earlier work
[6] = site occupied in part through CTCF

CC(=O)OC[C@H]1O[C@@H]([S-])[C@H](OC(C)=O)[C@@H](OC(C)=O)[C@@H]1OC(C)=O.CCP(CC)CC.[Au+] [auranofin, Auranofin]
transcription from the TK promoter [1]: decreases transcription from the TK promoter | expression of HES1 [2]: significantly decreased | expression of HEY1 [2]: significantly decreased | expression of Notch-independent TCERG1 [2]: remained unchanged | RBPJ occupancy at the endogenous HES1 promoter [3]: decreased RBPJ occupancy at these sites significantly | RBPJ occupancy at the endogenous HEY1 promoter [3]: decreased RBPJ occupancy at these sites significantly | RBPJ occupancy at the HES1 promoter ([4]; direct RBPJ binding site): decreased RBPJ occupancy | RBPJ occupancy at the ZFP334 promoter ([4]; direct RBPJ binding site): decreased RBPJ occupancy | RBPJ occupancy at NANOG [4, 6]: not effectively disrupted | RBPJ occupancy at NAPRT1 [4, 6]: not effectively disrupted | sensitivity of proliferation (cellular ATP) (JURKAT cells): most resistant | sensitivity of proliferation (cellular ATP) (MOLT4 cells): more sensitive to auranofin than JURKAT | sensitivity of proliferation (cellular ATP) (DND-41 cells): significantly more sensitive to auranofin than JURKAT | sensitivity of proliferation (cellular ATP) (CUTLL1 cells): significantly more sensitive to auranofin than JURKAT | sensitivity of proliferation (cellular ATP) (CCRF-CEM cells): significantly more sensitive to auranofin than MOLT-4 | proliferation (cellular ATP) (TALL-1 cells): decreased the proliferation | proliferation (cellular ATP) (HPB-ALL cells): decreased the proliferation

CCOC(=O)COc1ccc(/C=C2\SC(=S)NC2=O)cc1OC [IMR-1]
tumor growth [5]: impairs tumor growth

C[C@H](NC(=O)Cc1cc(F)cc(F)c1)C(=O)N[C@H](C(=O)OC(C)(C)C)c1ccccc1 [DAPT]
expression of the classic Notch targets HES1 and HEY1 (HES1 and HEY1): decreases the expression

Cn1nccc1-c1ccc(C(N)=O)c(Oc2ccccc2F)c1 [RIN1]
expression of the classic Notch targets HES1 and HEY1 (HES1 and HEY1): increases the expression | sensitivity of Notch-addicted KOPT-K1 cells (KOPT-K1 cells): as sensitive to RIN1 than Notch-independent JURKAT cells
